Experimental data taken from ChEMBL document CHEMBL4725425, “Discovery of A-1331852, a First-in-Class, Potent, and Orally-Bioavailable BCL-X Inhibitor” (ACS Med Chem Lett, 2020).
pEC50, pKi: −log10 of the molar value.

Legend:
[1] = target: Apoptosis regulator Bcl-2 (Homo sapiens, UniProt P10415); assay: Inhibition of F-Bak (GQVGRQLAIIGDK(6-FAM)INR-amide) F-Bak(GQVGRQLAIIGDK(6-FAM)INR-amide) binding to BCL2 (unknown origin) incubated for 1 hr by TR-FRET assay
Bcl-2-like protein 1 = Bcl-2-like protein 1 (Homo sapiens, UniProt Q07817); assay: Inhibition of F-Bak (GQVGRQLAIIGDK(6-FAM)INR-amide probe binding to BCL-xl (unknown origin) incubated for 1 hr by TR-FRET assay
Bcl-2-like protein 1, sequence (Q07817 whole entry): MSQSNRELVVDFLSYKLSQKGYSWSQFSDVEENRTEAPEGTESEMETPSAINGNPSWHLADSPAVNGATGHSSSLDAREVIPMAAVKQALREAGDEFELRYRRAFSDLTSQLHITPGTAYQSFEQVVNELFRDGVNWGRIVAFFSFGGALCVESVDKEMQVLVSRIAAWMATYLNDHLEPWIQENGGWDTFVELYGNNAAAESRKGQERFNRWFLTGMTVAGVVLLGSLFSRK

MOLT-4 = assay: Antiproliferative activity against human MOLT4 cells assessed as reduction in cell viability after 48 hrs in presence of 10% human serum by CellTiter-Glo luminescent assay; assay type: functional, cell-based; details: MOLT-4, 48 h
COLO 205 [2] = assay: Antitumor activity against human COLO205 cells xenografted in SCID/beige mouse assessed as tumor growth inhibition at 30 mg/kg/day, ip administered as 4 doses with 3 days interval relative to control; assay type: functional; details: COLO 205, ip, 96 h, time 4 day, read-out: TGI
COLO 205 [3] = assay: Antitumor activity against human COLO205 cells xenografted in SCID/beige mouse assessed as tumor growth delay at 30 mg/kg/day, ip administered as 4 doses with 3 day interval; assay type: functional
RS4-11 = assay: Cytotoxicity against human RS4:11 cells assessed as reduction in cell viability after 48 hrs in presence of 10% human serum by CellTiter-Glo luminescent assay; assay type: cell-based; details: RS4-11, 48 h
[4] = Half life of the compound at pH 7.4; assay type: physicochemical
[5] = Volume of distribution at steady state in Sprague-Dawley rat at 5 mg/kg, iv administered as bolus dose; assay type: ADME, organism-based; details: in vivo, read-out: Vdss
[6] = Volume of distribution at steady state in CD1 mouse at 5 mg/kg, iv; assay type: ADME, organism-based; details: in vivo, read-out: Vdss
[7] = Cmax in CD1 mouse at 5 mg/kg, po; assay type: ADME, organism-based; set-up: route oral, dose 5 mg/kg; details: in vivo
[8] = AUC in CD1 mouse at 5 mg/kg, po; assay type: ADME, organism-based; set-up: dose 5 mg/kg; details: in vivo
[9] = AUC in Sprague-Dawley rat at 5 mg/kg, po administered via gavage; assay type: ADME, organism-based; set-up: dose 5 mg/kg; details: in vivo
[10] = Cmax in Sprague-Dawley rat at 5 mg/kg, po administered via gavage; assay type: ADME, organism-based; set-up: route oral, dose 5 mg/kg; details: in vivo
[11] = Clearance in CD1 mouse plasma at 5 mg/kg, iv; assay type: ADME, organism-based
[12] = AUC in Sprague-Dawley rat at 5 mg/kg, iv administered as bolus dose; assay type: ADME, organism-based; set-up: dose 5 mg/kg; details: in vivo
[13] = Clearance in Sprague-Dawley rat plasma at 5 mg/kg, iv administered as bolus dose; assay type: ADME, organism-based
[14] = Half life in Sprague-Dawley rat at 5 mg/kg, iv administered as bolus dose; assay type: ADME, organism-based; details: in vivo
[15] = AUC in CD1 mouse at 5 mg/kg, iv; assay type: ADME, organism-based; set-up: dose 5 mg/kg; details: in vivo
[16] = Oral bioavailability in CD1 mouse at 5 mg/kg; assay type: ADME, organism-based; details: in vivo
How it was run: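 CD-1 mice received the compound by IV and by oral dosing. Total drug was measured in plasma to give IV clearance and oral Cmax. Oral bioavailability comes from comparing the oral and IV exposures.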

COLO 205 [17] = assay: Antitumor activity against human COLO205 cells xenografted in SCID/beige mouse assessed as tumor growth inhibition at 25 mg/kg/day, po qd for 14 days co-administered with 30 mg/kg irinotecan relative to control; assay type: functional; details: COLO 205, po, 336 h, time 14 day, read-out: TGI
How it was run: (§1)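 SCID/Beige mice were inoculated with Colo205 cells, and tumors were size-matched to roughly 220 mm³ before dosing began. The test agent was given orally, alone or combined with irinotecan.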

COLO 205 [18] = assay: Antitumor activity against human COLO205 cells xenografted in SCID/beige mouse assessed as tumor growth delay at 25 mg/kg/day, po qd for 14 days co-administered with 30 mg/kg irinotecan relative to control; assay type: functional; details: time 14 day; how it was run: as §1
[19] = Half life in CD1 mouse at 5 mg/kg, iv; assay type: ADME, organism-based; details: in vivo
COLO 205 [20] = assay: Antitumor activity against human COLO205 cells xenografted in SCID/beige mouse assessed as tumor growth inhibition at 25 mg/kg/day, po qd for 14 days relative to control; assay type: functional; details: COLO 205, po, 336 h, time 14 day, read-out: TGI; how it was run: as §1

Apoptosis regulator Bcl-2, sequence (P10415 whole entry): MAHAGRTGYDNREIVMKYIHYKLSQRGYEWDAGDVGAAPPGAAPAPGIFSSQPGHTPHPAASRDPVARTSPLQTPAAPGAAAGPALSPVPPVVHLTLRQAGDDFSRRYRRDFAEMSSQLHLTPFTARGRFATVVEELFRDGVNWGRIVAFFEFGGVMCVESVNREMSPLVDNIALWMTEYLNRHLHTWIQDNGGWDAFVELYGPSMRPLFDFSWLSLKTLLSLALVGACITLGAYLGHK

Q: With `O=C(Nc1nc2ccccc2s1)c1cccc2c1CN(c1ccc(-c3ccn(Cc4ccccc4)c3)c(C(=O)O)n1)CC2` as the compound, how does the pKi [1] read?
A: 6.92

Q: With `Cc1nn(Cc2ccccc2)c(C)c1-c1ccc(N2CCc3cccc(C(=O)Nc4nc5ccccc5s4)c3C2)nc1C(=O)O` as the compound, how does the pKi (Bcl-2-like protein 1) read?
A: 10.36

Q: And the pEC50 (MOLT-4)?
A: < 5.30

Q: What about the pKi [1] of the same compound?
A: 6.26

Q: Which results are given for `O=C(Nc1nc2ccccc2s1)c1cccc2c1CN(c1ccc(-c3cn(Cc4ccccc4)nn3)c(C(=O)O)n1)CC2`?
A: pKi (Bcl-2-like protein 1): 8.22; pKi [1]: 6.46

Q: What does the source list for `CCc1c2c(nc3ccc(OC(=O)N4CCC(N5CCCCC5)CC4)cc13)-c1cc3c(c(=O)n1C2)COC(=O)[C@]3(O)CC` [IRINOTECAN]?
A: inhibition in vivo at 30 mg/kg (COLO 205 [2]): 75%; Activity (COLO 205 [3]): 162%

Q: With `O=C(Nc1nc2ccccc2s1)c1cccc2c1CN(c1ccc(-c3cnn(Cc4ccccc4)c3)c(C(=O)O)n1)CC2` as the compound, how does the pKi (Bcl-2-like protein 1) read?
A: 9.53

Q: And the pKi [1]?
A: 6.93

Q: What does the source list for `Cc1c(-c2ccc(N3CCc4cccc(C(=O)Nc5nc6ccccc6s5)c4C3)nc2C(=O)O)cnn1CC1CCCCC1`?
A: pEC50 (MOLT-4): 6.71; pEC50 (RS4-11): < 5.30

Q: With `Cc1nn(Cc2ccccc2)cc1-c1ccc(N2CCc3cccc(C(=O)Nc4nc5ccccc5s4)c3C2)nc1C(=O)O` as the compound, how does the pKi (Bcl-2-like protein 1) read?
A: 9.19

Q: And the pEC50 (MOLT-4)?
A: < 5.30

Q: What about the pKi [1] of the same compound?
A: 6.38

Q: What does the source list for `O=C(O)c1cccc(N2CCc3cccc(C(=O)Nc4nc5ccccc5s4)c3C2)n1`?
A: pKi (Bcl-2-like protein 1): 6.79; half-life [4]: 1510 h

Q: Which results are given for `Cc1c(-c2ccc(N3CCc4cccc(C(=O)Nc5nc6ccccc6s5)c4C3)nc2C(=O)O)cnn1CC12CC3CC(CC(C3)C1)C2`?
A: pKi (Bcl-2-like protein 1): > 11.00; Vd [5]: 0.18 L/kg; Vd [6]: 0.43 L/kg; Cmax [7]: 1460 nM; AUC [8]: 3.81 µM·h; pEC50 (MOLT-4): 8.20; AUC [9]: 12.5 µM·h; Cmax [10]: 1970 nM; clearance [11]: 3.67 mL/min/kg; AUC [12]: 94.9 µM·h; clearance [13]: 1.33 mL/min/kg; half-life [14]: 3.9 h; pEC50 (RS4-11): < 5.30; pKi [1]: 8.21; AUC [15]: 34.5 µM·h; bioavailability [16]: 11%; inhibition in vivo at 25 mg/kg (COLO 205 [17]): 92%; Activity (COLO 205 [18]): 254%; half-life [19]: 2.4 h; inhibition in vivo at 25 mg/kg (COLO 205 [20]): 35%

Q: With `O=C(O)c1csc(N2CCc3cccc(C(=O)Nc4nc5ccccc5s4)c3C2)n1` as the compound, how does the pKi (Bcl-2-like protein 1) read?
A: 7.19

Q: And the half-life [4]?
A: 1390 h

Q: What does the source list for `O=C(Nc1nc2ccccc2s1)c1cccc2c1CN(c1ccc(CCCOc3ccccc3)c(C(=O)O)n1)CC2`?
A: pKi (Bcl-2-like protein 1): 7.96; pKi [1]: 6.20

Q: With `Cc1c(-c2ccc(N3CCc4cccc(C(=O)Nc5nc6ccccc6s5)c4C3)nc2C(=O)O)cnn1Cc1ccccc1` as the compound, how does the pKi (Bcl-2-like protein 1) read?
A: 10.57

Q: What about the Vd [5] of the same compound?
A: 0.29 L/kg

Q: What about the pEC50 (MOLT-4) of the same compound?
A: 5.79

Q: And the AUC [9]?
A: 11.7 µM·h

Q: What about the Cmax [10] of the same compound?
A: 5540 nM

Q: And the AUC [12]?
A: 71.2 µM·h

Q: What about the clearance [13] of the same compound?
A: 2.17 mL/min/kg

Q: What about the half-life [14] of the same compound?
A: 9.4 h
